Here are results for two compounds from ChEMBL document CHEMBL4699542, “Design and synthesis of novel methoxypyridine-derived gamma-secretase modulators” (Bioorg Med Chem, 2020).

Series [1] can be described thus: In vivo modulation of gamma secretase transgenic Tg2576 mouse overexpressing human APP harboring K595N/M596L Swedish double mutant assessed as reduction in brain amyloid beta38 level at 50 mg/kg, po administered via gavage for 14 consecutive days and measured after 4 hrs post last dose on day 14 by meso scale discovery relative to control. Format: functional. The arrangement: scale not given: the % may be the effect or the level left. Particulars: time 14 day. The procedure, abridged: (§1)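 Female Tg2576 mice, 5–6 months old (n=12/dose), gavaged daily for 14 days with 50 mg/kg or vehicle (5% NMP/95% PEG300). Plasma and brain taken 4 h after the last dose. Aβ38/40/42 quantified by Meso Scale multiplex assay, with % reduction versus vehicle. Mean ± SEM, ANOVA.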

Series [2] can be described thus: Kinetic aqueous solubility of the compound in pH 7.4 PBS buffer by UV/Visible absorbance analysis. Format: physicochemical. The conditions noted are these: read-out: Kinetic_solubility. The procedure, abridged:
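Kinetic solubility determined in PBS at pH 7.4 by UV/Vis absorbance, reported in μM.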

For series [3], the system named is Mus musculus. Description: In vivo modulation of gamma secretase in po dosed transgenic J20 mouse overexpressing human APP assessed as reduction in plasma amyloid beta40 level administered via gavage for 3 consecutive days and measured after 4 hrs post last dose on day 3 by meso scale discovery. The class given is functional, organism-based. The conditions noted are these: dose mg/kg 25-100, time 3.0 day. A digest of the protocol:
(§2)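 Female J20 mice, 5–6 months old (n=5/dose), dosed orally at 25, 50 or 100 mg/kg or with vehicle (5% NMP/95% PEG300) for 3 consecutive days. Plasma was taken 4 h after the final dose. Aβ38/40/42 measured by Meso Scale multiplex immunoassay, with % reduction relative to vehicle. Mean ± SEM, ANOVA.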

Series [4] concerns Mus musculus. The series can be described thus: In vivo modulation of gamma secretase in po dosed transgenic J20 mouse overexpressing human APP assessed as reduction in plasma amyloid beta42 level administered via gavage for 3 consecutive days and measured after 4 hrs post last dose on day 3 by meso scale discovery. The class given is functional, organism-based. Particulars: dose mg/kg 25-100, time 3.0 day. A digest of the protocol:
as §2

A short description of series [5]: In vivo modulation of gamma secretase transgenic Tg2576 mouse overexpressing human APP harboring K595N/M596L Swedish double mutant assessed as reduction in brain amyloid beta40 level at 50 mg/kg, po administered via gavage for 14 consecutive days and measured after 4 hrs post last dose on day 14 by meso scale discovery relative to control. The class given is functional. Details: scale not given: the % may be the effect or the level left. Particulars: time 14 day. The procedure, abridged: as §1

Series [6] in a line: Drug level in plasma of transgenic Tg2576 mouse overexpressing human APP harboring K595N/M596L Swedish double mutant at 50 mg/kg, po administered via gavage for 14 consecutive days and measured after 4 hrs post last dose on day 14 by HPLC-MS/MS analysis. The class given is ADME, organism-based. The conditions noted are these: time 14 day. The procedure, abridged: (§3)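 Female Tg2576 mice, 5–6 months old, gavaged with 50 mg/kg daily for 14 days (vehicle 5% NMP/95% PEG300), n=12/dose. Plasma and brain collected 4 h after the last dose and analysed by LC-MS/MS. LLOQ was 1 ng/mL in plasma and 5 ng/g in brain.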

Series [7] in a line: Oral bioavailability in CD-1 mouse at 5 mg/kg administered as single dose measured up to 24 hrs. Format: ADME, organism-based. Particulars: in vivo. A digest of the protocol: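 CD-1 mouse PK after single iv (1 mg/kg) and oral gavage (5 mg/kg) dosing, with plasma sampled to 24 h (n=3/timepoint) and measured by HPLC/MS/MS. F(%) = (AUC0-inf po × Dose iv)/(AUC0-inf iv × Dose po) × 100.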

A short description of series [8]: In vivo modulation of gamma secretase transgenic Tg2576 mouse overexpressing human APP harboring K595N/M596L Swedish double mutant assessed as reduction in plasma amyloid beta42 level at 50 mg/kg, po administered via gavage for 14 consecutive days and measured after 4 hrs post last dose on day 14 by meso scale discovery relative to control. Details: scale not given: the % may be the effect or the level left. Format: functional. Particulars: time 14 day. The procedure, abridged:
as §1

Series [9] can be described thus: In vivo modulation of gamma secretase transgenic Tg2576 mouse overexpressing human APP harboring K595N/M596L Swedish double mutant assessed as reduction in plasma amyloid beta40 level at 50 mg/kg, po administered via gavage for 14 consecutive days and measured after 4 hrs post last dose on day 14 by meso scale discovery relative to control. Format: functional. Details: scale not given: the % may be the effect or the level left. The conditions noted are these: time 14 day. The procedure, abridged:
as §1

Series [10] in a line: In vivo modulation of gamma secretase transgenic Tg2576 mouse overexpressing human APP harboring K595N/M596L Swedish double mutant assessed as reduction in plasma amyloid beta38 level at 50 mg/kg, po administered via gavage for 14 consecutive days and measured after 4 hrs post last dose on day 14 by meso scale discovery relative to control. Format: functional. The arrangement: scale not given: the % may be the effect or the level left. The conditions noted are these: time 14 day. The procedure, abridged:
as §1

Series [11] is described as follows: Ratio of drug level in brain to plasma of transgenic Tg2576 mouse overexpressing human APP harboring K595N/M596L Swedish double mutant at 50 mg/kg, po administered via gavage for 14 consecutive days and measured after 4 hrs post last dose on day 14 by HPLC-MS/MS analysis. The class given is ADME, organism-based. Particulars: 336 h, time 14 day. A digest of the protocol: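 Female Tg2576 mice, 5–6 months old (n=12/dose), given 50 mg/kg by oral gavage daily for 14 days in 5% NMP/95% PEG300. Sacrificed 4 h after the day-14 dose. Plasma and brain drug levels measured by LC-MS/MS (LLOQ 1 ng/mL plasma, 5 ng/g brain). Ratio = brain/plasma.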

The nature of series [12]: Drug level in brain of transgenic J20 mouse overexpressing human APP at 100 mg/kg, po administered via gavage for 3 consecutive days and measured after 4 hrs post last dose on day 3 by HPLC-MS/MS analysis. The conditions noted are these: time 3 day, read-out: Ct. The class given is ADME, organism-based. The procedure, abridged:
(§4)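 Female J20 mice, 5–6 months old, given 25, 50 or 100 mg/kg orally (5% NMP/95% PEG300) daily for 3 days, n=5/dose. Plasma and brain taken 4 h after the final dose and analysed by LC-MS/MS. LLOQ was 1 ng/mL in plasma and 5 ng/g in brain.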

Series [13] can be described thus: Drug level in brain of transgenic Tg2576 mouse overexpressing human APP harboring K595N/M596L Swedish double mutant at 50 mg/kg, po administered via gavage for 14 consecutive days and measured after 4 hrs post last dose on day 14 by HPLC-MS/MS analysis. The class given is ADME, organism-based. Particulars: time 14 day, read-out: Ct. The procedure, abridged: as §3

Series [14] is described as follows: Drug level in plasma of transgenic J20 mouse overexpressing human APP at 25 mg/kg, po administered via gavage for 3 consecutive days and measured after 4 hrs post last dose on day 3 by HPLC-MS/MS analysis. The class given is ADME, organism-based. The conditions noted are these: time 3 day. A digest of the protocol: as §4
Series [15] can be described thus: Efflux ratio of apparent permeability from basolateral to apical membrane over apical to basolateral membrane in MDCK-MDR1 cells. Format: ADME, cell-based, Canis lupus familiaris. The conditions noted are these: dog. The procedure, abridged:
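Calculated as B-A/A-B apparent permeability ratio across MDR1-MDCK cell monolayers; A-B permeability expressed as ×10⁻⁶ cm/s.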

The next series deals with Cytochrome P450 3A4 (Homo sapiens, UniProt P08684). The series can be described thus: Inhibition of recombinant CYP3A4 (unknown origin) by fluorescence-based assay. Format: ADME.
The target in series [16] is Voltage-gated inwardly rectifying potassium channel KCNH2 (Homo sapiens, UniProt Q12809). The series can be described thus: Inhibition of human ERG expressed in HEK293 cells by patch clamp assay. The class given is cell-based. A general note: The patch-clamp technique gives a direct electrical read-out from membranes.
The nature of series [17]: Drug metabolism in CD-1 mouse liver. The class given is ADME, tissue-based. Particulars: read-out: Drug metabolism. The procedure, abridged:
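Test compound at 1 μM incubated 30 min with human, rat or mouse liver microsomes (1 mg/mL); parent remaining expressed as %.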

The structures appear in SMILES notation. Values after ≈ are worked out from the molar mass of the structure shown.

As a reminder, the IC50 is the concentration needed to halve the response being measured.

Sequence of Voltage-gated inwardly rectifying potassium channel KCNH2 (Q12809 whole entry): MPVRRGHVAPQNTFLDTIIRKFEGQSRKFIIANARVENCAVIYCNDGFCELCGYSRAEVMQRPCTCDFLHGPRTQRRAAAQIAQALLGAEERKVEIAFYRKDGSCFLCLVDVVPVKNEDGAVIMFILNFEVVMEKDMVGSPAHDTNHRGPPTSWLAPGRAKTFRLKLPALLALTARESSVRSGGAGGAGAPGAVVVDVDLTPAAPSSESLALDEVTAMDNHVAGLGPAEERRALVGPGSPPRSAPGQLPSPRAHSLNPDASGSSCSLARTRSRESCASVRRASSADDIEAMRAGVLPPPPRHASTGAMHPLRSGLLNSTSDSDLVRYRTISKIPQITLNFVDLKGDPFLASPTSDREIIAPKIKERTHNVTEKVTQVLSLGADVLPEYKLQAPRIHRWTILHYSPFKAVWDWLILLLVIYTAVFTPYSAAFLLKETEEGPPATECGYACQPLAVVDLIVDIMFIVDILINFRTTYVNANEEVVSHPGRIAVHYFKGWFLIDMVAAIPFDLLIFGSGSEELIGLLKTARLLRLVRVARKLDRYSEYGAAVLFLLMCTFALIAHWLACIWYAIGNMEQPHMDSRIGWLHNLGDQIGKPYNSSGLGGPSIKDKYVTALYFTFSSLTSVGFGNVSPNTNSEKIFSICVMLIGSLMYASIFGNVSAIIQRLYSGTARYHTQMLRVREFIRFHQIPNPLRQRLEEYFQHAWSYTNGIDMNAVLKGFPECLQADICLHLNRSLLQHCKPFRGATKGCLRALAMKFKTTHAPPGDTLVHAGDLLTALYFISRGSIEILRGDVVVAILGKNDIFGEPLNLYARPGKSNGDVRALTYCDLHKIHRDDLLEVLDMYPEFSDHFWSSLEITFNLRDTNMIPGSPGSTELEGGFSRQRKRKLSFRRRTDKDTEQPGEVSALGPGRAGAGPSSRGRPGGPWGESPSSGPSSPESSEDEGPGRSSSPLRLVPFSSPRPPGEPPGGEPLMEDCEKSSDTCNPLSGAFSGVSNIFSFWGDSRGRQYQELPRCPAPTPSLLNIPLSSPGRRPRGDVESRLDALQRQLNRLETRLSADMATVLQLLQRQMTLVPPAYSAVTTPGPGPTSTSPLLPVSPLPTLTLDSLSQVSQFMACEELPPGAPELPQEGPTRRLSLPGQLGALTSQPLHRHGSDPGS
Sequence of Cytochrome P450 3A4 (P08684 whole entry): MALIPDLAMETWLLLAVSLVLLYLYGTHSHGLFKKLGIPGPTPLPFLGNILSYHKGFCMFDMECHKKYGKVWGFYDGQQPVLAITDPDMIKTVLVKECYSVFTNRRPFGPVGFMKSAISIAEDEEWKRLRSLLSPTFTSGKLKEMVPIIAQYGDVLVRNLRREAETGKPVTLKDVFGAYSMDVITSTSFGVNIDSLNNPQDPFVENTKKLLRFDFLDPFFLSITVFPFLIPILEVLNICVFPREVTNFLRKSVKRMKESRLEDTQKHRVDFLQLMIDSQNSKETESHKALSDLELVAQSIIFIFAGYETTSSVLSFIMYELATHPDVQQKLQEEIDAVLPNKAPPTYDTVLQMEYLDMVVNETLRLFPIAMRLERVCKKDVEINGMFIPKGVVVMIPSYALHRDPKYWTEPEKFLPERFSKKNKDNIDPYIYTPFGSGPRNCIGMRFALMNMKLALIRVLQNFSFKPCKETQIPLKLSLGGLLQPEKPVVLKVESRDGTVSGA

`CCn1nc2c(c1Nc1nc(-c3ccc(-n4cnc(C)c4)c(OC)n3)cs1)CCC2`: the Activity in [1] is 0%; in the series on Mus musculus [3], “Dose-dependent effect”; in the series on Mus musculus [4], “Dose-dependent effect”; in series [5], 1%; in series [8] it was 52%; in [9], 24%. Besides, in series [10], the Activity is given as 111%. Besides, the solubility kinetic in series [2] is 7.8 µM (≈ 3.29 µg/mL). The concentration at 336 h was determined as 1130 ng/mL in series [6] and 425 ng/g in series [13]. In series [7], the F is listed as 66%. For the same compound, in series [11], the BPR turned out to be 0.374. Besides, the concentration at 72 h amounted to 337 ng/g in [12] and 86 ng/mL in [14].
For the compound `COc1nc(-c2csc(Nc3c4c(nn3CCF)CCCC4)n2)ccc1-n1cnc(C)c1`, the Ratio in series [15] came to 1.9. Besides, in series [2], the solubility kinetic worked out at 15 µM (≈ 6.8 µg/mL). The results for the IC50 (on Cytochrome P450 3A4; in series [16]) were 1 µM and 11.4 µM, respectively. Also, the concentration at 72 h in series [12] came out at 105 ng/g; in series [14], 72 ng/mL. Besides, the metabolised in series [17] was found to be 60%.
